Activity calls are given as the source filed them. The calls are words filed in the database; no cut-off is given here.
Experiments:
Rattus norvegicus [1] = experiment: Hypoglycemic activity in fasted Lewis rat at 2 mg/kg, iv administered 30 mins prior to glucose stimulation measured after 120 mins by glucose tolerance test; assay type: functional, organism-based; parameters: dose 2 mg/kg
In short: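 Lewis rats fasted 6 h received drug iv at −30 min (2mg/kg), then glucose 2g/kg ip at 0 min; blood glucose followed 120 min. AUC IPGTT by trapezoidal rule, SEM (n=5); drug versus vehicle compared by Student's t test.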

Rattus norvegicus [2] = experiment: Toxicity in Lewis rat assessed as tonic seizure at 2 mg/kg; assay type: organism-based; parameters: dose 2 mg/kg; details: in vivo
[3] = target: Dipeptidyl peptidase 4 (Homo sapiens) (UniProt P27487); experiment: Inhibition of DPP4 upto 10 uM
Chain of Dipeptidyl peptidase 4 (Homo sapiens) (P27487 whole entry, looked up): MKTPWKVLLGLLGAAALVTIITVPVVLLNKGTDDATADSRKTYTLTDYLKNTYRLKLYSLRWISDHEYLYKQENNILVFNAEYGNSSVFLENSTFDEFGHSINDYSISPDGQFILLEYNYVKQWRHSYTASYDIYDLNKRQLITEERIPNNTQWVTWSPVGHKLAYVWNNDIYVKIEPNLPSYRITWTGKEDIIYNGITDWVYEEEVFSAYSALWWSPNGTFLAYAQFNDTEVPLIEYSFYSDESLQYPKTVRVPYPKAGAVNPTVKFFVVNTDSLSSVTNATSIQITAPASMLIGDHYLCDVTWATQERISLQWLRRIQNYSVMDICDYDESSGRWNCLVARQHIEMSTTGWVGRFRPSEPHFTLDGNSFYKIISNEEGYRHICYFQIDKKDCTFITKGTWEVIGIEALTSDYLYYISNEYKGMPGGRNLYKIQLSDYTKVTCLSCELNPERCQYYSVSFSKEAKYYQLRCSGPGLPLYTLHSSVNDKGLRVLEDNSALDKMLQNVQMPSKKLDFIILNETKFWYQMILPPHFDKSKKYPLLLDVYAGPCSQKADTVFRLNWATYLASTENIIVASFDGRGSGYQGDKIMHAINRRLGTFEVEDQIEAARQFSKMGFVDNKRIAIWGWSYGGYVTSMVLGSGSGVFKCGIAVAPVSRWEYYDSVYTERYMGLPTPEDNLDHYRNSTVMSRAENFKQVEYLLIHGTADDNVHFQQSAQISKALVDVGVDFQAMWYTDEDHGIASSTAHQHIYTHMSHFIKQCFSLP

For `COc1ccc(C2CC(OCC(C)C)=CC(=O)O2)cc1OC` (stereo not drawn), the Activity (Rattus norvegicus [1]) was “inactive”.

In the case of `COc1cc2c(cc1OC)C1CC(OCC(C)C)=CC(=O)N1CC2` (stereo not drawn), the Activity (Rattus norvegicus [1]) is reported as “Active”.

For `COc1cc2c(cc1OC)C1CC(=O)C(CC(C)C)CN1CC2` (stereo not drawn) [TETRABENAZINE], the Activity (Rattus norvegicus [2]) was “Toxic”.

For `COC1=CC(=O)OC(c2ccc(OC)c(OC)c2)C1` (stereo not drawn), the Activity (Rattus norvegicus [1]) was “inactive”.

In the case of `COc1ccc(C2CC(=O)CC(=O)N2)cc1OC` (stereo not drawn), the Activity (Rattus norvegicus [1]) is reported as “inactive”.

`COc1ccc(C2CC(OCC(C)C)=CC(=O)N2)cc1OC` (stereo not drawn) was tested, and the Activity (Rattus norvegicus [2]) was “Non-toxic”, the Activity (Rattus norvegicus [1]) was “Active” and the Activity [3] was “inactive”.

In the case of `COc1ccc(-c2cc(OCC(C)C)cc(=O)[nH]2)cc1OC`, the Activity (Rattus norvegicus [1]) is reported as “inactive”.

For `COc1ccc(C2CC(O)C(CC(C)C)CN2)cc1OC` (stereo not drawn), the Activity (Rattus norvegicus [1]) was “Active”.

For `COc1cc2c(cc1OC)[C@@H]1C[C@H](O)[C@@H](CC(C)C)CN1CC2`, the Activity (Rattus norvegicus [2]) was “Toxic” and the Activity (Rattus norvegicus [1]) was “Active”.

With `COC1=CC(=O)N2CCc3cc(OC)c(OC)cc3C2C1` (stereo not drawn) the Activity (Rattus norvegicus [1]) was “Active”.
